# Bioassay records from PubChem.
# MrgX1 PAM = positive allosteric modulators of MrgX1, primary screen, HEK293 cells, Fluo-4 calcium flux | FDSS; hits give high values | B-score at 10 µM | hit rate 0.63% among 310,000;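 active means plate-corrected calcium response at least 3 library SD above typical, normal starting fluorescence, not activating the receptor alone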;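 further: compound read alongside a low EC10 to EC30 dose of BAM8-22 agonist; peak minus trough fluorescence over baseline measured at the second addition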
# RGS4 act = RGS4 potentiators or activators, primary screen, cell-based, HEK293 M3R inducible RGS4, calcium flux; carbachol calcium flux Fluo4; hits give low values; B-score at 10 µM; hit rate 0.92% among 310,000;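 active means B-score of the integrated calcium signal more than 4 SD below the library mean, with starting fluorescence not abnormally high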;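 further: negative B-score means reduced calcium response which marks RGS4 activation or potentiation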
#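 Also added: carbachol at ECmax as muscarinic agonist stimulus; Assay system: HEK293 cells with stable M3R and inducible RGS4; Timing: overnight RGS4 induction, 30 min dye load 37 °C, 20 min compound RT; Measured by: Fluo4-AM (2 µM) calcium-flux fluorescence, kinetic read.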
# MrgX1 antag = antagonists of human MrgX1 receptor, primary screen, HEK293 cells, Fluo-4 calcium flux | BAM8-22 antagonism; hits give low values | B-score at 10 µM | hit rate 1.3% among 310,000;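 active means calcium-response B-score plate-corrected more than 3 library SD below zero, starting fluorescence within 5 deviations, no agonist response on first addition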;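 further: peak minus trough fluorescence over baseline after final BAM8-22 challenge near maximal dose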
# RGS4 block = RGS4 inhibitors, primary screen, cell-based, HEK293 M3R inducible RGS4, calcium flux. AID 463165, 2010. Fluo-4 calcium flux; hits give high values; triggered by carbachol at its EC20. Regulator of G-protein signaling 4 (Homo sapiens), P49798. hit rate 0.45% among 310,000. B-score at 10 µM;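 active means B-score, a plate-corrected calcium signal, over three deviations above library mean, with baseline fluorescence within five deviations of library mean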;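 further: RGS4 expression induced by doxycycline in cells with stable M3 receptor; B-score is computed from the integrated fluorescence ratio over baseline after carbachol; higher B-score means a larger calcium signal and so more RGS4 inhibition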
# Target sequence (P49798 whole entry, looked up): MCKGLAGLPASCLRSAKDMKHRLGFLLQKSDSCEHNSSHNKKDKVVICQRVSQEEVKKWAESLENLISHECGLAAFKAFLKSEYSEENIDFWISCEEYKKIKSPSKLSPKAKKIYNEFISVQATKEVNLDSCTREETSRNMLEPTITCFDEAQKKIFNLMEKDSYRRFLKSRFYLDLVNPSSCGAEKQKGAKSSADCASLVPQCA
# MrgX1 ag = agonists of human MrgX1 receptor, primary screen, HEK293 cells, Fluo-4 calcium flux. Mas-related G-protein coupled receptor member X1 (Homo sapiens), Q96LB2. Fluo-4 calcium fluorescence, agonist mode; hits give high values. B-score at 10 µM. hit rate 0.44% among 310,000. AID 588627, 2011;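 active means calcium response B-score plate-corrected fluorescence ratio at least 3 library SD, with starting fluorescence B-score inside 5 SD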
#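 Assay system: MrgX1-expressing HEK293 cells / Amount: fifteen thousand cells per well / Doses: test compound in the initial addition of three / Timing: cells plated overnight, dye loaded 0.5 h 37 °C, 0.5 h room temperature / Technique: kinetic calcium dye fluorescence, Fluo-4 NW / Control set: positive and negative controls per plate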
# An asterisk follows results filed as active; i = inactive; . = no result shown. Sampled rows, rich in hits. Any-hit rate of the full collection: about 3.5%.
SMILES,MrgX1 PAM,RGS4 act,MrgX1 antag,RGS4 block,MrgX1 ag
CC(=O)NNC(=S)NC(=O)C(c1ccccc1)c1ccccc1,i,i,i,i,35*
CCOC(=O)CC1C(=O)NCCN1c1nc2ccc(C)cn2c(=O)c1/C=C1\SC(=S)N(C(C)CC)C1=O (stereo not drawn),i,i,i,i,108*
NC(=S)NN=C1C2CC3CC(C2)CC1C3,8.6*,i,i,i,i
O=C(Nc1ccc2c(c1)OCO2)Nc1ccc2c(c1)OCO2,i,i,i,i,i
COc1cccc(/C=N/Nc2ncnc(Cl)c2N)c1O,i,i,i,i,i
COC(=O)c1ccccc1NC(=O)CN1CCN(C23CC4CC(CC(C4)C2)C3)CC1,i,-8*,i,i,i
Cc1cc(C)c2cc3c(N)c(C(=O)N4CCc5ccccc5C4)sc3nc2c1,i,-8*,-8.5*,i,i
CC(=O)Nc1ccc(OCCOc2ccc(/C=C3\C(=N)N4N=C(C)SC4=NC3=O)cc2)cc1,9.5*,i,i,i,i
O=C1/C(=C/c2ccncc2)SC(=S)N1Cc1ccccc1,i,i,i,i,i
CC1C(=NO)C(C)C(c2ccc(N(C)C)cc2)NC1c1ccc(N(C)C)cc1 (stereo not drawn),14*,i,i,i,i
COc1cc(C(=O)NCC(=O)OCc2ccccc2Cl)cc(OC)c1OC,i,i,i,i,i
CCCNC(=S)N1CCN(c2nc(C)nc3sc4c(c23)CCCC4)CC1,i,i,i,i,i
COc1ccc(/C=N/NC(=O)CCC(=O)Nc2ccccc2)cc1OC,i,i,i,i,i
Nc1ncnc2c1ncn2[C@@H]1O[C@H](CO)[C@@H](O)[C@H]1O,i,i,i,i,26*
COc1ccccc1/C=C(/C(=O)OCC(=O)NCc1ccccc1)c1ccccc1,i,i,-5.5*,i,i
Cc1ccc(/C=C2/C(=O)ON=C2c2ccccc2)o1,i,i,i,i,43*
CCC(C)/C(C)=N/NC(=O)c1ccc(COc2ccc(Cl)c(C)c2)cc1 (stereo not drawn),10*,.,i,.,i
Cc1nn(-c2ccccc2)c(/N=C/c2ccc(O)cc2)c1-c1ccccc1,i,i,i,i,i
CCCCc1cc(=O)oc2c(C)c(OCC(=O)N3C[C@H]4C[C@@H](C3)c3cccc(=O)n3C4)ccc12,i,i,i,i,i
Clc1cccc(Cl)c1/C=C/c1ccn[nH]1,i,i,i,i,i
CC(C)(C)C(=O)c1no[n+]([O-])c1/C(=N/O)C(C)(C)C,i,i,i,i,37*
CN(/N=C/c1ccncc1)c1cnc2ccccc2n1,i,i,i,i,i
Cc1cc(C)c(C(=O)COC(=O)c2ccc([N+](=O)[O-])o2)cc1C,i,-7.5*,i,i,i
CC(C)OC(=O)c1sc2nc(-c3ccccc3)ccc2c1N,i,i,i,i,i
CCCNC(=O)CCc1c(C)nc2nc(C)nn2c1C,i,i,i,i,i
CC(=O)c1ccc(N=C2NC(=O)C(CO)(CO)S2)cc1,i,i,i,i,i
COc1ccc(CNC(=O)C2CCC(CNc3nc(=S)[nH]c4ccccc34)CC2)cc1 (stereo not drawn),12*,i,i,i,i
